MrgX1 PAM: allosterically activates human MrgX1 receptor signaling; Q96LB2; MrgX1-HEK293, Fluo-4 calcium flux, FDSS; hits give high values; B-score at 10 µM; hit rate 0.63% among 310,000; AID 588675;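 active = plate-corrected calcium response at least 3 library SD above typical, normal starting fluorescence, not activating the receptor alone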;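 also: compound read alongside a low EC10 to EC30 dose of BAM8-22 agonist; peak minus trough fluorescence over baseline measured at the second addition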
Target sequence (Q96LB2 whole entry, looked up): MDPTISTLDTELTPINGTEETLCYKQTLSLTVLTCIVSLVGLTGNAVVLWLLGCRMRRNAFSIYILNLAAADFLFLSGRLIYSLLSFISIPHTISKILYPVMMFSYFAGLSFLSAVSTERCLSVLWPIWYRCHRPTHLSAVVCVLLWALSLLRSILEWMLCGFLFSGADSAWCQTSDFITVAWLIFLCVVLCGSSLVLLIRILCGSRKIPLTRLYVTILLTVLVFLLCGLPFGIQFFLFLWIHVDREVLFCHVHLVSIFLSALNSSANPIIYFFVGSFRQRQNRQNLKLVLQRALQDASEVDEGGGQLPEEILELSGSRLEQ
MrgX1 agonist: human MrgX1 receptor agonism, primary screen. B-score at 10 µM. AID 588627. MrgX1-HEK293 cells, Fluo-4 calcium fluorescence, agonist mode; hits give high values. Q96LB2. hit rate 0.44% among 310,000;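 active = calcium response B-score plate-corrected fluorescence ratio at least 3 library SD, with starting fluorescence B-score inside 5 SD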
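Material: MrgX1-expressing HEK293 cells / Dosing: compound as first of three additions / Incubation: overnight seeding, then 1 h dark dye loading / Signal: Fluo-4 NW calcium fluorescence / Evaluation: B-scored fluorescence response ratio / Benchmarks: positive and negative control wells on each plate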
RGS4 act: RGS4 potentiation or activation; hit rate 0.92% among 310,000; B-score at 10 µM; AID 463111; HEK293 M3R/inducible RGS4, carbachol calcium flux Fluo4; hits give low values;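 active = B-score of the integrated calcium signal more than 4 SD below the library mean, with starting fluorescence not abnormally high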;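 also: negative B-score means reduced calcium response which marks RGS4 activation or potentiation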
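Also added: carbachol at ECmax as muscarinic agonist stimulus; Assay system: HEK293 cells with stable M3R and inducible RGS4; Timing: overnight RGS4 induction, 30 min dye load 37 °C, 20 min compound RT; Measured by: Fluo4-AM (2 µM) calcium-flux fluorescence, kinetic read.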
RGS4 block: inhibitors of human RGS4; B-score at 10 µM; HEK293 M3R/RGS4 inducible, Fluo-4 calcium flux; hits give high values; triggered by carbachol at its EC20; AID 463165; hit rate 0.45% among 310,000;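 active = B-score, a plate-corrected calcium signal, over three deviations above library mean, with baseline fluorescence within five deviations of library mean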;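 also: RGS4 expression induced by doxycycline in cells with stable M3 receptor; B-score is computed from the integrated fluorescence ratio over baseline after carbachol; higher B-score means a larger calcium signal and so more RGS4 inhibition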
Target sequence (P49798 whole entry, looked up): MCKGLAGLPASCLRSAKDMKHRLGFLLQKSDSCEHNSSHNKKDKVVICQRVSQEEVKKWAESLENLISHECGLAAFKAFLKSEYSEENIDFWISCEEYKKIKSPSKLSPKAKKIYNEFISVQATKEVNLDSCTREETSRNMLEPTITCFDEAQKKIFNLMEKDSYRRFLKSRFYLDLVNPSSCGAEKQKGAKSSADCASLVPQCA
MrgX1 antagonist: human MrgX1 receptor antagonism, primary screen; MRGX1-HEK293 calcium flux, Fluo-4, BAM8-22 antagonism; hits give low values; hit rate 1.3% among 310,000; B-score at 10 µM;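 active = calcium-response B-score plate-corrected more than 3 library SD below zero, starting fluorescence within 5 deviations, no agonist response on first addition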;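 also: peak minus trough fluorescence over baseline after final BAM8-22 challenge near maximal dose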
MrgX1 antag conf: confirmation of human MrgX1 receptor antagonists; shares compounds with MrgX1 antagonist; remaining BAM8-22 calcium response % of control (hits give low values), % at 10 µM; MrgX1-HEK293, BAM8-22 calcium flux, Fluo-4; hits give low values; hit rate 19% among 2,300; AID 602420;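 active = remaining agonist calcium response no higher than 100% minus 3 SD of agonist-only control wells, with starting fluorescence near control levels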;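 also: agonist BAM8-22 given at a near maximal EC90 to ECmax level; peak minus minimum fluorescence divided by baseline after agonist addition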
HEK293 Ca flux: MrgX1 antagonist counter-screen hit in parental HEK293 cells; shares compounds with MrgX1 antagonist; Fluo-4 calcium fluorescence, FDSS; fluorescence ratio F(max-min)/F0 at 10 µM; hit rate 2% among 4,000; AID 624111;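 active = duplicate-averaged calcium fluorescence ratio at least three times the standard deviation of buffer wells, a nonspecific response in parental cells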
HEK293 Ca counter: MrgX1 allosteric activator counter-screen hit in parental HEK293 cells. parental HEK293 calcium flux, Fluo-4 fluorescence ratio; hits give high values. hit rate 0.4% among 4,000. fluorescence ratio F(max-min)/F0 at 10 µM. shares compounds with MrgX1 antagonist;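 active = calcium fluorescence ratio, averaged over duplicates, at least 3 SD of the buffer-well ratio, meaning a nonspecific response in receptor-free cells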;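 also: untransfected parental HEK293 lacking MrgX1 used as counterscreen for MrgX1 allosteric activators; fluorescence change taken during the second addition on a kinetic imager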
HEK293 Ca cntr2: activity in parental HEK293 cells lacking MrgX1 receptor; shares compounds with MrgX1 antagonist; Fluo-4 calcium fluorescence (FDSS); hits give high values; fluorescence ratio F(max-min)/F0 at 10 µM; hit rate 8.7% among 4,000;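 active = calcium fluorescence ratio at least three times the spread of buffer wells, meaning a non-specific response in parental cells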
An asterisk follows results filed as active; i = inactive; . = not tested or not shown. Shown are actives, neighbours in structure and some others; about 3.5% of the full set was active somewhere.

SMILES | MrgX1 PAM | MrgX1 agonist | RGS4 act | RGS4 block | MrgX1 antagonist | MrgX1 antag conf | HEK293 Ca flux | HEK293 Ca counter | HEK293 Ca cntr2
COc1cccc(NC(=O)C(OC(=O)c2cnc(C)cn2)c2ccccc2)c1 (stereo unspecified) | i | i | i | i | -6.22* | i | i | i | i
COc1cccc(NC(=S)NC(=O)/C=C/c2ccc(F)cc2)c1 | i | i | i | i | i | . | . | . | .
CC(C)(CO)NC(=O)Nc1ccc(Cl)c(Cl)c1 | i | i | i | i | -7.71* | i | i | i | i
COc1ccc(-c2csc(NC(=O)c3ccccc3NS(=O)(=O)c3ccc(C)cc3)n2)cc1 | i | i | i | i | -9.02* | 60.9%* | i | i | i
CC(=O)Nc1ccc(NC(=O)CC(C)n2ccnc2)cc1 (stereo unspecified) | i | i | i | i | -7* | i | i | i | i
COc1ccc2[nH]c3c(c2c1)CCN1C(=O)N([C@@H](C)C(=O)NCc2ccco2)C(=O)[C@]31C | i | i | i | i | i | . | . | . | .
Cc1ccc(S(=O)(=O)N2CCN(C(=O)c3sccc3-c3ccccc3)CC2)cc1 | i | i | i | i | -5.4* | i | i | i | i
CC(=O)c1cccc(OCc2cc(C(=O)N3CCSCC3)no2)c1 | i | i | i | i | -9.04* | i | i | i | i
Cc1ccc2nc(SCC3CCCCO3)[nH]c2c1 (stereo unspecified) | i | i | i | i | i | . | . | . | .
CCCCOC(=O)Nc1ccc(C)c(Cl)c1 | i | i | i | i | i | . | . | . | .
O=c1[nH]cnc2c1N=C(c1cccc([N+](=O)[O-])c1)CC(c1ccccc1)N2 (stereo unspecified) | i | i | i | i | i | . | . | . | .
COc1ccc(S(=O)(=O)N2CCC3(CC2)OCCN3S(=O)(=O)c2ccc(C)cc2)cc1OC | i | i | i | i | -6.63* | i | i | i | i
CC(=O)Nc1ccc(NC(=O)C(C)OC(=O)CN(C)S(=O)(=O)c2ccc(Cl)cc2)cc1 (stereo unspecified) | i | i | i | i | -6.08* | i | i | i | i
Cn1c(-c2ccc(CN3CCCCC3)o2)nc2ccccc21 | i | i | i | i | -5.31* | i | i | i | i
CCn1c(/C=C/c2ccc(O)c(O)c2)nc2ccccc2c1=O | i | i | i | i | -4.67* | i | i | i | i
CC(Oc1ccc(Cl)cc1)C(=O)Nc1ccc(S(=O)(=O)Nc2nccs2)cc1 (stereo unspecified) | i | i | i | i | -5.6* | i | i | i | 51.4*
COc1ccc([N+](=O)[O-])cc1NC(=O)COC(=O)c1ccc(O)cc1 | i | i | i | i | i | . | . | . | .
Cc1cc(=O)[nH]c(SCc2nnnn2-c2ccc(Cl)cc2)n1 | i | i | i | i | i | . | . | . | .
C/C(=N\NC(=O)c1cc(-c2ccncc2)nc2ccccc12)c1ccc(OC(F)F)cc1 | i | i | i | i | i | . | . | . | .
CCN1CCN(CC(=O)N2c3ccccc3Sc3ccccc32)CC1 | i | i | i | i | -5.06* | i | i | i | i
Nc1c(C(=O)NC2CCCC2)sc2nc(-c3cccs3)ccc12 | i | i | i | i | -4.74* | i | i | i | i
COc1ccccc1N1CCN(CCC(=O)Nc2ccc(F)cc2)CC1 | i | i | i | i | i | . | . | . | .
COc1cccc(C(=O)c2c[nH]c(C(=O)NCc3cccs3)c2)c1 | i | i | i | i | -7.82* | i | i | i | i
CC(=O)N1CC(C)Sc2ccc(S(=O)(=O)NCCc3ccc(C)cc3)cc21 (stereo unspecified) | i | i | i | i | i | . | . | . | .
COCCN1C(=O)C(=O)/C(=C(/O)c2ccc(C)cc2)C1c1ccccn1 (stereo unspecified) | i | i | i | i | -7.67* | i | i | i | i
SMILES | MrgX1 PAM | MrgX1 agonist | RGS4 act | RGS4 block | MrgX1 antagonist | MrgX1 antag conf | HEK293 Ca flux | HEK293 Ca counter | HEK293 Ca cntr2
COc1ccc(/C=C2\OC(=S)N(C)C2=O)cc1 | i | i | i | i | i | . | . | . | .
COc1ccc(CNC(=O)C2CCN(S(=O)(=O)N3CCCCC3)CC2)c(OC)c1 | i | i | i | i | i | . | . | . | .
O=C(OC(C(=O)NCc1ccc(F)cc1)c1ccccc1)c1ccco1 (stereo unspecified) | i | i | i | i | i | . | . | . | .
Cc1cccc(C)c1NC(=O)CNC(=O)C12CC3CC(CC(O)(C3)C1)C2 | i | i | i | i | -4.89* | i | i | i | i
CCc1ccc(C(=O)COC(=O)c2cc([N+](=O)[O-])ccc2N2CCOCC2)cc1 | i | i | i | i | i | . | . | . | .
O=C(Nc1ccc(OCc2ccccc2)cc1)c1ccccc1 | i | i | i | i | -8.98* | i | i | i | i
CCOc1cc(/C=N/NC(=O)c2ccc(CN3CCOCC3)cc2)ccc1OC | i | i | i | i | i | . | . | . | .
Cc1cc(/C=C(\C#N)c2nc3ccccc3[nH]2)c(C)n1C | i | i | i | i | i | . | . | . | .
C#CC[N+]1(CC#Cc2cccc(C)c2)CCCCC1 | i | i | i | i | i | . | . | . | .
COc1ccc(CC(=O)OCC(=O)Nc2ncc(Cl)cc2Cl)cc1 | i | i | i | i | -4.69* | i | i | i | i
Cc1ccc(N(CC(=O)NC2CCCC2)C(=O)CNC(=O)c2cccs2)cc1F | i | i | i | i | i | . | . | . | .
N#CC1=C(N)Oc2cc3ccccc3cc2C1c1cccnc1 (stereo unspecified) | i | i | i | i | i | . | . | . | .
COc1ccc(S(=O)(=O)N2CCOC23CCN(S(=O)(=O)c2cc(F)ccc2F)CC3)cc1 | i | i | i | i | i | . | . | . | .
Cc1cccc(NC(=O)c2oc3ccc(S(=O)(=O)N4CCOCC4)cc3c2C)c1C | i | i | i | i | -4.76* | i | i | i | i
O=C(COC(=O)c1cnccn1)NCCc1ccc(Cl)cc1Cl | i | i | i | i | -5.93* | i | i | i | i

From PubChem
